Source: PubChem BioAssay (several laboratories)
Only some compounds are listed: those with a hit (about 2.3% of all), similar ones and a draw of the others.
GalR3 antag = antagonists of human GalR3; HEK293 GalR3-CNG cAMP membrane potential fluorescence; galR3 body fused to GalR1 C-terminus; inhibition, % at 3 µM; hit rate 0.44% among 360,000; AID 651719;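 active = inhibition above the screen-wide average plus 3 SD, cut at about 13% in these data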;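 note: forskolin and galanin both at EC90 stimulate the cells; cAMP rise reported by CNG channel membrane potential dye signal; 0% = forskolin plus galanin with DMSO and 100% = forskolin alone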
CHT block = inhibitors of human choline transporter CHT. Q9GZV3. CHT-expressing cells, membrane potential dye, choline response; stronger effect = lower value. B-score at 10 µM. hit rate 0.86% among 310,000. AID 488975;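 active = B-score over 3 SD under the library average, and starting fluorescence ratio not unusually high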;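 note: choline stimulus applied at its EC90 after an EC20 pre-addition; B-score computed on integrated fluorescence ratio after choline addition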
NR2E3 ag-1 = human photoreceptor-specific nuclear receptor agonism. Q9Y5X4. CHO-S Gal4-NCOR/VP16-NR2E3 two-hybrid, luciferase. inhibition of corepressor binding, % at 3.98 µM. hit rate 0.35% among 360,000;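 active = inhibition above the mean of all tested compounds plus 3 SD, cut at about 70% in these data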;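 note: 0% = DMSO with NR2E3 transfected cells and 100% = cells lacking NR2E3 construct; higher means lower luciferase signal from less NR2E3 corepressor binding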
Target sequence (Q9Y5X4 whole entry, looked up, the tested form may be a part): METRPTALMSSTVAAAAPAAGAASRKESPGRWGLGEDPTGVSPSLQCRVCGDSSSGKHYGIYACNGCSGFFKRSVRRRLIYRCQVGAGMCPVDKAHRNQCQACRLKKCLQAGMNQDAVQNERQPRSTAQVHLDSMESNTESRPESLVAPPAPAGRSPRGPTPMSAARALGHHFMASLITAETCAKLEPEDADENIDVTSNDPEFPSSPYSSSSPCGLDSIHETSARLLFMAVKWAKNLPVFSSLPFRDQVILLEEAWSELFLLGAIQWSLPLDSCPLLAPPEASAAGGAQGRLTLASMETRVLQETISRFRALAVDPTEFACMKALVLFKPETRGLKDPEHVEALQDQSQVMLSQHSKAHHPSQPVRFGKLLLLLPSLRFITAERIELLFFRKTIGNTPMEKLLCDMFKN
NR2E3 ag-2 = activates human photoreceptor nuclear receptor NR2E3 | inhibition of corepressor binding, % at 4.78 µM | GST-NR2E3/biotin-RetCOR TR-FRET, 1536-well | Q9Y5X4 | hit rate 0.12% among 320,000;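 active = percent inhibition above the cutoff of mean plus 3 SD of all tested compounds, set per screening campaign, cut at about 20% in these data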;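 note: 0% = DMSO wells and 100% = biotin wells as full block of FRET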
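Material – GST-tagged NR2E3 plus biotinylated RetCOR corepressor · Quantity – NR2E3 fusion 1.35 nM · Times – 5 h incubation at 4 °C · Medium – pH 7.5 Tris-based buffer · Technique – TR-FRET, Eu(K)-anti-GST donor, streptavidin-D2 acceptor, ex 340, em 617/671 nm · Benchmarks – high control biotin, low control 0.6% DMSO · Format – 1536-well plates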
COUP-TFII inh = inhibitors of human COUP-TFII (NR2F2); P24468; hit rate 0.7% among 370,000; HEK293T NGFI-A luciferase reporter, luminescence; inhibition, % at 8.6 µM; AID 686940;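 active = inhibition above a per-plate cutoff, mean inhibition of test wells between control levels plus 3 SD, cut at about 38% in these data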;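 note: cells cotransfected with COUP-TFII expression vector driving the NGFI-A reporter; 0% = median of COUP-TF2 test wells and 100% = reporter-only cells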
CHT allo act = allosteric activators of human choline transporter CHT; CHT-expressing cells, membrane potential dye, choline EC20; stronger effect = higher value; LV-AA mutant CHT in HEK293 cells; B-score at 10 µM; Q9GZV3; hit rate 0.49% among 310,000; AID 488977;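 active = initial fluorescence not abnormally high and integrated response B-score, plate-corrected, over 3 SD above library mean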
CHT act confirm = human CHT activation, confirmatory screen. shares compounds with CHT allo act. AID 504833. hit rate 91% among 2,500. activation, % at 10 µM. CHT-expressing cells, membrane potential dye fluorescence (FDSS); % of choline EC20–EC90 response window; HEK293 expressing CHT LV-AA mutant; choline added at its EC20;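 active = primary screen active, with duplicate mean activation above negative control mean plus 3 SD, cut at about 11% in these data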
HEK293 MP dye = CHT activator counter-screen hit in parental HEK293 cells. shares compounds with CHT allo act. membrane potential dye fluorescence (FDSS); measured after EC20 choline addition. ratio readout change at 10 µM, hits read low. hit rate 62% among 2,500. AID 623908;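 active = duplicate-averaged ratio beyond 3 SD from buffer wells, up or down, though filed actives are nearly all decreases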
Starred values were filed as active, the others as inactive.

Cc1ccc(N=C(NOCc2ccc(Cl)cc2Cl)c2nonc2N)c(C)c1 was read as GalR3 antag 0, CHT block inactive, NR2E3 ag-1 0, NR2E3 ag-2 2, COUP-TFII inh 2, CHT allo act 8.8*, CHT act confirm 28* and HEK293 MP dye inactive.
Screening COC(=O)c1cc(C(=O)N2CCN(c3ccccc3OC)CC2)cc([N+](=O)[O-])c1 returned GalR3 antag -4, CHT block inactive, NR2E3 ag-1 -13, NR2E3 ag-2 3, COUP-TFII inh -5, CHT allo act 6.8*, CHT act confirm 13* and HEK293 MP dye inactive.
For COc1ccc2nc(NC3=NCCC3)sc2c1 the results were GalR3 antag -3, CHT block inactive, NR2E3 ag-1 -90, NR2E3 ag-2 2, COUP-TFII inh -35, CHT allo act 6.5*, CHT act confirm 54* and HEK293 MP dye -45*.
c1ccc(CN2CCC(Nc3ncnc4sccc34)CC2)cc1 was read as GalR3 antag 3, CHT block inactive, NR2E3 ag-1 -7, NR2E3 ag-2 3, COUP-TFII inh 1 and CHT allo act inactive.
COc1cccc(N2CCN(C(=O)c3ccc(CS(=O)c4ccc(Cl)cc4)o3)CC2)c1 (stereo not given) was read as GalR3 antag 3, CHT block inactive, NR2E3 ag-1 -2, NR2E3 ag-2 2, COUP-TFII inh -1, CHT allo act inactive, CHT act confirm 21* and HEK293 MP dye inactive.
For CCC(=O)N1CCN(c2cc(N3CCN(C)CC3)c(F)cc2[N+](=O)[O-])CC1 the results were GalR3 antag -2, CHT block inactive, NR2E3 ag-1 4, NR2E3 ag-2 -1, COUP-TFII inh -8, CHT allo act 8*, CHT act confirm 57* and HEK293 MP dye -58*.
CC(C)C[C@@H]1COc2cc(N3CCCC3)ccc2S(=O)(=O)N1C was read as COUP-TFII inh -12.
`COc1cc(NS(C)(=O)=O)ccc1Nc1c2ccccc2nc2ccccc12` gave GalR3 antag -4, CHT block inactive, NR2E3 ag-1 34, NR2E3 ag-2 0, COUP-TFII inh -63, CHT allo act 8.3*, CHT act confirm 13* and HEK293 MP dye -54*.
CC[n+]1c(/C=C/c2cc([N+](=O)[O-])ccc2O)ccc2ccccc21 was read as GalR3 antag 0, CHT block inactive, NR2E3 ag-1 -18, NR2E3 ag-2 5, COUP-TFII inh 4, CHT allo act inactive, CHT act confirm 17* and HEK293 MP dye -52*.
Screening Clc1cccc(Cl)c1C[n+]1cccc2ccccc21 returned GalR3 antag 3, CHT block inactive, NR2E3 ag-1 11, NR2E3 ag-2 -1, COUP-TFII inh 10 and CHT allo act inactive.
Screening CCCC[C@H]1C2CC(OC(=O)Nc3ccc4c(c3)OCO4)C(C2)[C@H]2CCCCN21 (stereo not given in full) returned COUP-TFII inh -26.
O=C(NCc1cccs1)c1cccc(N2CCCC2=O)c1 was read as GalR3 antag -2, CHT block inactive, NR2E3 ag-1 -25, NR2E3 ag-2 1, COUP-TFII inh -7 and CHT allo act inactive.
Cc1sc2nc(CN3CCCC3)nc(Cl)c2c1C was read as GalR3 antag -12, CHT block inactive, NR2E3 ag-1 5, NR2E3 ag-2 -3, COUP-TFII inh 9, CHT allo act inactive, CHT act confirm 52* and HEK293 MP dye inactive.
Screening CCc1ccccc1NC(=O)c1ccc(-c2csc(C)n2)cc1 returned GalR3 antag -6, CHT block inactive, NR2E3 ag-1 -73, NR2E3 ag-2 -4, COUP-TFII inh -19, CHT allo act inactive, CHT act confirm 7 and HEK293 MP dye inactive.
